For assay [1], the target named is T1, Cyclic nucleotide-gated channel alpha-1 (Bos taurus, UniProt Q00194).
T1 sequence (Q00194 whole entry): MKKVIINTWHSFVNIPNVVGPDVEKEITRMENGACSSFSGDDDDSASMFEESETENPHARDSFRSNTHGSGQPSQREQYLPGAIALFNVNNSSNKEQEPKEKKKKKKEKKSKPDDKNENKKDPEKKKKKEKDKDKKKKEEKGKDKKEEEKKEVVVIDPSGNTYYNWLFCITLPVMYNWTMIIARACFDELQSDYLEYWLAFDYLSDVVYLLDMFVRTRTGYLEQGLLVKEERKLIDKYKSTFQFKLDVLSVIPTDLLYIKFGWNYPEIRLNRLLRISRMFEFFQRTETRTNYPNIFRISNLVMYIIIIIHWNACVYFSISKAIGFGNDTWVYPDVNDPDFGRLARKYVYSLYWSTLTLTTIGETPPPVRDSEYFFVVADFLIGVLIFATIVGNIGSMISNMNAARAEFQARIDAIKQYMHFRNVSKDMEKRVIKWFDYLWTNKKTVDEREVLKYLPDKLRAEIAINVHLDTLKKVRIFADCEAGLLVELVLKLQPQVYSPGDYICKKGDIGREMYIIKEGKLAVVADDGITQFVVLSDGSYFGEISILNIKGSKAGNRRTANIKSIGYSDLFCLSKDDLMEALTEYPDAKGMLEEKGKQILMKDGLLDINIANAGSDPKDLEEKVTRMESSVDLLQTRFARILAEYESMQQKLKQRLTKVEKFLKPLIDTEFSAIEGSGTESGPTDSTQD
Description: Apparent dissociation constant against Cyclic nucleotide gated channel alpha 1 at 0 mV. The method in brief: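 CNGA1 (bovine) expressed in Xenopus oocytes from 5-25 ng cRNA; inside-out patches at room temperature in symmetrical 130 mM NaCl, 2 mM HEPES, 1 mM EGTA, 0.02 mM EDTA, pH 7.6, saturating cGMP with blocker in bath. Depolarizations -80 to +60 mV in 10 mV steps. Fraction of current remaining fitted with Woodhull equation, giving KD at 0 mV and zδ.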

Assay [2] addresses T1, Cyclic nucleotide-gated channel alpha-1. As to the kind of experiment: Apparent dissociation constant against Cyclic nucleotide gated channel alpha 1 at +40 mV. Put shortly:
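Bovine CNGA1 cRNA injected (5-25 ng) into Xenopus oocytes kept at 18 °C; inside-out excised patches recorded 1-6 days later at room temperature. Identical pipet/bath solution: 130 mM NaCl, 2 mM HEPES, 1 mM EGTA, 0.02 mM EDTA, pH 7.6. Blocker added to bath with saturating cGMP; steps -80 to +40 mV. End-of-pulse current corrected for ion accumulation/depletion. KD from I+D/I-D = KD/(KD+[D]).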

Molecules are shown by their SMILES. pKd: −log10 of the molar value.

For the compound `CN(C)CCOC(=O)c1ccc(NCCCCN)cc1`, the pKd in assay [1] is 3.01; in assay [2], 3.68.
For `CN(C)CCOC(=O)c1ccc(N)cc1` the same measures were 2.00 and 2.64.
With `CCCCNc1ccc(C(=O)OCC[N+](C)(C)CCCN)cc1`, the pKd in assay [1] is 5.85; in assay [2], 7.13.
For `CCCCNc1ccc(C(=O)OCC[N+](C)(C)CCCC)cc1` the same measures were 5.27 and 5.51.
For `CC(=O)NCCCCNc1ccc(C(=O)OCCN(C)C)cc1` the same measures were 2.40 and 2.60.
In the same order, the values of `CCCCNc1ccc(C(=O)OCC[N+](C)(C)CCCNCCCN)cc1` are 8.16 and 10.52.

These data come from ChEMBL document CHEMBL1141076 (J Med Chem, 2005).
